From ChEMBL document CHEMBL3779827, “A new series of 2-phenol-4-aryl-6-chlorophenyl pyridine derivatives as dual topoisomerase I/II inhibitors: Synthesis, biological evaluation and 3D-QSAR study” (Eur J Med Chem, 2016)
Structures can show the parent of a compound that is named as a salt.

Tests used:
HeLa = assay: Cytotoxicity against human HeLa cells after 48 hrs by CCK8 assay; type: functional, cell-based
In short: (§1)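 IC50 values are reported in micromolar. Adriamycin, etoposide and camptothecin served as positive controls.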

[1] = Cytotoxicity against human HCT15 cells after 48 hrs by CCK8 assay; type: functional, cell-based; details: HCT-15, 48 h; in short: as §1
[2] = Cytotoxicity against human DU145 cells after 48 hrs by CCK8 assay; details: DU-145, 48 h

## CC[C@@]1(O)C(=O)OCc2c1cc1n(c2=O)Cc2cc3ccccc3nc2-1 [CAMPTOTHECIN]
HeLa
  IC50: 180 nM
[1]
  IC50: 2820 nM
[2]
  IC50: 20 nM

## COc1cccc2c1C(=O)c1c(O)c3c(c(O)c1C2=O)C[C@@](O)(C(=O)CO)C[C@@H]3O[C@H]1C[C@H](N)[C@H](O)[C@H](C)O1 [DOXORUBICIN HYDROCHLORIDE]
[1]
  IC50: 1230 nM

## COc1cc([C@@H]2c3cc4c(cc3[C@@H](O[C@@H]3O[C@@H]5CO[C@@H](C)O[C@H]5[C@H](O)[C@H]3O)[C@H]3COC(=O)[C@H]23)OCO4)cc(OC)c1O [ETOPOSIDE]
[1]
  IC50: 18900 nM
[2]
  IC50: 2090 nM
